Screening data as filed in PubChem.
In the library only some 1.4% were active in any assay of this set; here they are far more common.
HIF activator: HIF pathway transcriptional activators, primary screen, cell-based, U2OS HRE-luciferase, luminescence | U2OS HRE-luciferase reporter; normalized: DMSO 0%, desferrioxamine 100% | activation, % at 7.5 µM (by protocol) | 300,000 compounds, 0.32% hits | AID 1910, 2009;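 active = mean activation of at least 10% of the iron chelator positive control signal, with at least half of replicates also reaching 10%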
T cell modulator: modulators of CD8 T cell-vesicle binding, primary screen, mouse 2C CD8+ T cells, flow cytometry | 330,000 compounds, 0.068% hits | AID 2052, 2009 | response (vesicle binding), % at 7 µM | 2C CD8+ T cell-vesicle binding; stronger effect = lower value;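 active = response, share of CD8 T cells binding vesicles, and their 90th percentile fluorescence all below set limits, cut at about 80% in these data, passing the limit was not always enough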;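 also: values below 100% mean blocked vesicle binding to the CD8+ T cells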
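incubation = binding step 1.5 h, 37 °C, antibody labelling 20 min, ice | test system = 2C mouse CD8+ T cells | read-out basis = percent CD8+ FL2 mean versus row control | controls = Peptide-free naked vesicles (low) and QL9 vesicles with 0.7% DMSO vehicle (high) | detection = flow cytometry of vesicle-bound cells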
SUMO Mot1 rescue: yeast Mot1-301 growth rescue at high temperature, primary screen, SUMOylation pathway inhibitor project, S. cerevisiae, ATP luminescence, 38.5C. S. cerevisiae Mot1-301 growth rescue; percent above DMSO median, 100 means doubled. growth rescue, % at 18.8 µM. 320,000 compounds, 1% hits;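 active = every valid replicate shows activation above 250% relative to neutral control wells; inactive = the rest, any valid replicate at or below 250%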;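 also: OY570 slx delta 5 strain wells were the positive control but not used for scaling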
JMJD2C inh: inhibitors of GASC-1 histone demethylase, primary screen, biochemical, fluorescence, DELFIA europium | inhibition, % at 2.35 µM | GST-JMJD2C(1-420) H3K9me3 demethylation | Lysine-specific demethylase 4C (Homo sapiens), Q9H3R0 | AID 2099, 2009 | 330,000 compounds, 0.069% hits;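 active = more than half of a compound's replicate wells show inhibition beyond 50%, single wells judged on their own value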;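 also: signal counts dimethyl H3K9 product captured on neutravidin plate; 0% = median of DMSO wells and 100% = 0.3 times that DMSO median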
Target sequence (Q9H3R0 1-420 limits assumed): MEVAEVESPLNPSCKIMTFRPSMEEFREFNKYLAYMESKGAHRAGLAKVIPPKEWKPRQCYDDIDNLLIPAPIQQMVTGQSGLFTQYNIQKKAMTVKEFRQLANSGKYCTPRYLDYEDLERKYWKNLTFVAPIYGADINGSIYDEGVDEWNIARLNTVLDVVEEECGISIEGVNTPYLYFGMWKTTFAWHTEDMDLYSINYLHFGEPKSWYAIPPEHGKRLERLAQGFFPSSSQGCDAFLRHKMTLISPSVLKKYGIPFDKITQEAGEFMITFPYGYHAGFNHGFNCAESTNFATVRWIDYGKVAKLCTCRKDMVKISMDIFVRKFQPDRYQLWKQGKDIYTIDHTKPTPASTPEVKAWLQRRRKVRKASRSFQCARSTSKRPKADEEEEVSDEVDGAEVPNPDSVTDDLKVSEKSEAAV
Starred values were filed as active, the others as inactive; i = inactive; ? = inconclusive; · = not tested or not shown; + = active, no number.

SMILES	HIF activator	T cell modulator	SUMO Mot1 rescue	JMJD2C inh
CN1CCN(Cc2nc3ccccc3c(=O)n2Cc2nc(-c3ccccc3F)cs2)CC1	20*	320	-20	0
Cc1ccc2[nH]cc(CCNC(=O)/C=C/c3ccco3)c2c1	0	78*	-4	-22
COc1ccc(S(=O)(=O)Nc2c(C)n(C)n(-c3ccccc3)c2=O)cc1C(=O)O	-19	284	274*	29
Brc1ccc(N/N=C(/N=Nc2nn[nH]n2)c2ccccc2)cc1	84*	414	-11	·
O=C(COC(=O)CC1CC2CCC1C2)Nc1cccc(S(=O)(=O)NC2=NCCCCC2)c1 (centres undefined)	0	243	9	13
O=C(COC(=O)CN1C(=O)c2ccccc2C1=O)Nc1cccc(F)c1	·	284	0	·
Cc1ccc(C(=O)N/N=C\C=C\c2ccc(Br)cc2)cn1	-1	307	111	-3
O=C(NC1CCCc2ccccc21)c1ccc(Br)cc1 (centres undefined)	0	256	9	58*
CCc1ccc(-c2ccc(C(=O)O)cc2)nc1	2	33*	-22	-3
Cc1c(C(=O)N/N=C/c2ccccn2)nnn1-c1nonc1N	0	432	-1	2
O=C(Nc1ccc(F)cc1)c1ccc(=O)[nH]n1	-3	224	-11	-3
Cc1ccc(S(=O)(=O)NCC(=O)N2CCN(S(=O)(=O)c3ccc(Cl)cc3)CC2)cc1C	1	381	-13	-7
Cc1ccc(-c2cc(C(=O)NCCCN3CCOCC3)no2)cc1	-3	349	487	-3
O=C(COc1ccc(Cl)cc1Cl)OCC(=O)c1ccc[nH]1	·	348	20	-5
CCCC(NC(=O)C(C)NC(=O)CO/N=C1\C=C2CCC3C4CCC(C(C)=O)[C@@]4(C)CCC3[C@@]2(C)CC1)C(=O)O (some centres undefined)	1	275	13	2
O=C(c1ccc(C(F)(F)F)n(Cc2ccc(Cl)cc2)c1=O)N1CCOCC1	-1	135	-6	-3
Cn1c(-c2ccc3c(c2)OCO3)cnc1NCc1ccccc1	3	522	-1	-2
CCC(=O)n1nc(-c2cccnc2)nc1NCc1ccc(OC)cc1	0	593	-5	1
Cn1nccc1C(=O)N1CCN(c2ncccn2)CC1	0	79	336*	-2
Cc1cc(C(=O)COC(=O)c2ccc(Cl)c(S(N)(=O)=O)c2)c(C)n1CC1CCCO1 (centres undefined)	0	451	331*	9
COc1ccc2oc(=O)c(C(=O)NC3CCCCCC3)cc2c1	9.9*	239	-4	5
Cc1ccc(O)c(NC(=O)c2ccc3c(c2)C(=O)N(CC(C)C)C3=O)c1	4	250	47	-5
COc1ccc(Cn2nnnc2CN2CCCCCC2)cc1	-1	237	-7	6
N#Cc1ccncc1Sc1ccc(Cl)cc1	-1	356	67	-9
Cc1ccc2nc(-c3ccccn3)c(Nc3ccccc3C)n2c1	22*	250	4	-14
SMILES	HIF activator	T cell modulator	SUMO Mot1 rescue	JMJD2C inh
COc1ccc(S(=O)(=O)N2CCCC2)cc1C(=O)N1CCCCC1	0	203	-2	-3
Cc1ccc(S(=O)(=O)N2CCN(C(=O)c3ccccc3)C2C(C)C)cc1 (centres undefined)	·	207	279*	-5
CCOC(=O)[C@H]1[C@H]2COc3ccc(OC)cc3[C@@H]2N2C(=O)c3cc(C)ccc3NC(=O)[C@@]12C	·	·	-3	52*
CCCn1c(SCC(=O)N2CCc3ccccc3C2)nc(O)cc1=O	·	334	-22	4
CCOc1cc(/C=N/NC(=O)c2c(-c3ccccc3)noc2C)ccc1O	100*	211	3	-2
COC(=O)c1cc(NC(=O)c2ccc([N+](=O)[O-])cc2)c(=O)oc1C	0	169	975*	-1
C[C@@H](NC(=O)Cn1cnc2c(OCc3ccccc3)ncnc21)c1cccc2ccccc12	·	0	-19	59*
CCCN(CCC)CCNC(=O)c1cc2c(=O)n(C)c3ccccc3c2n1C	0	39	323*	-11
Cc1cc(C)n(C(C[N+](=O)[O-])c2ccc(Cl)cc2)n1 (centres undefined)	0	243	279*	10
CC(=O)Nc1ccc2c(c1)N(S(=O)(=O)c1cccs1)CCC2	0	256	26	?
CCN1/C(=C/c2ccc3cc(C)ccc3[n+]2CC)Sc2ccccc21	26*	i	481	-14
